A selection: hits, their analogues and other compounds. The true share with any hit is near 2.3%.
TRPC4 block: blocks the mouse TRPC4 cation channel; B-score at 10 µM; AID 2247; 0.39% of 300,000 active; Q9QUQ5; HEK293 TRPC4beta/mu-opioid, DAMGO-evoked Fluo4 calcium flux; hits give low values;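 active = B-score over 3 SD under the library average, no early fluorescence shift, positive overall ratio signal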
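Test system – stable TRPC4beta/mu-opioid receptor HEK293 cells · Probe or stimulus – DAMGO, a submaximal dose followed by a maximal one · Dosing – one concentration per compound · Signal – Fluo4 calcium fluorescence by kinetic imaging, 5 s 1 Hz baseline · Evaluation – per-well B score of integrated baseline-normalized Fluo4 ratio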
TRPC4 act: TRPC4 (mouse) channel activation; 0.49% of 310,000 active; B-score at 10 µM; HEK293 TRPC4beta/mu-opioid, Fluo4 calcium fluorescence; hits give high values; Q9QUQ5;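 active = B-score above 5 SD of library B-scores, and initial fluorescence ratio not above library mean plus 5 SD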;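 also: positive B-score marks a calcium rise read as TRPC4 activation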
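System: HEK293 cells stably co-expressing mouse TRPC4beta and mu-opioid receptor; Schedule: Fluo4 dye loading 45 min at room temperature, 110 s recording; Detection: Fluo4 fluorescence, kinetic; Evaluation: B-scored integrated calcium fluorescence ratio; Controls: buffer (low) and maximal DAMGO (high).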
TRPC4 PAM: allosteric potentiators of mouse TRPC4 channel; Q9QUQ5; HEK293 TRPC4beta/mu-opioid, DAMGO EC20, Fluo-4 Ca2+ flux; hits give high values; B-score at 10 µM; 0.42% of 310,000 active;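 active = B-score of calcium response area above 5 SD of library B-scores, with initial fluorescence ratio within 5 SD of library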;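 also: B-score of integrated fluorescence ratio over time as area under calcium response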
TRPC6 inh: inhibitors of mouse TRPC6 channel. Q61143. HEK293-TRPC6, membrane potential dye, ACh-evoked depolarization; hits give low values. B-score at 10 µM. 1.1% of 310,000 active;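 active = B-score under library mean minus 3 SD, initial fluorescence not abnormally high, positive integrated signal ratio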;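 also: B-score derived from integrated fluorescence ratio over the kinetic read; more negative B-score means stronger inhibition of depolarization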
Target sequence (Q61143 whole entry, looked up): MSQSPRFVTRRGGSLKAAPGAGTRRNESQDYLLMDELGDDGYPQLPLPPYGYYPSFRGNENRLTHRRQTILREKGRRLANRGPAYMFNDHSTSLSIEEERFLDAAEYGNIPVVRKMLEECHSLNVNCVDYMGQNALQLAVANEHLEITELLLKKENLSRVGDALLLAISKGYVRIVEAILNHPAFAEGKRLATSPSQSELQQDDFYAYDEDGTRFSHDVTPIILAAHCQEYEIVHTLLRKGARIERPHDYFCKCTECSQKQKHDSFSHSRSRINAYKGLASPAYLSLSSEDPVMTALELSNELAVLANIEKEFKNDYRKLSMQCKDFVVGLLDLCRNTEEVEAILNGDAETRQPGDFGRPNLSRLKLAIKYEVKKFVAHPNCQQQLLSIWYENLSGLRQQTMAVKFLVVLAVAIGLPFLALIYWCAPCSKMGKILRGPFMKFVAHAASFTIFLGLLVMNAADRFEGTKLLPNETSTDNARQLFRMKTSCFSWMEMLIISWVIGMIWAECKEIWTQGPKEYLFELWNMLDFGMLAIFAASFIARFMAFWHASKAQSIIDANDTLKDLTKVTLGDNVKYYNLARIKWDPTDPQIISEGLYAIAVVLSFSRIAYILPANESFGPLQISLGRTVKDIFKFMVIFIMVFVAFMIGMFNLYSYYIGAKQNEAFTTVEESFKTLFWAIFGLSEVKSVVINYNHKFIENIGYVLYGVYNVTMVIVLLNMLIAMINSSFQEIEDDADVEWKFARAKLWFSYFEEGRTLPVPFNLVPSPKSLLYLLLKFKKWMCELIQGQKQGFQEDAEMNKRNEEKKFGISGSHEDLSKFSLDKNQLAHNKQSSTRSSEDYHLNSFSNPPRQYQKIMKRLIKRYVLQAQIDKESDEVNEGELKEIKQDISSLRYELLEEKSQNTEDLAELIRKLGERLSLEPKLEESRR
TRPC6 activator: activators of mouse TRPC6 channel | HEK293-TRPC6 membrane potential dye fluorescence; hits give high values | B-score at 10 µM | 0.13% of 310,000 active | AID 2550;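 active = B-score of the integrated fluorescence ratio above library mean plus 3 SD, and starting fluorescence ratio within library mean plus 5 SD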;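 also: higher score means more depolarization so channel activation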
TRPC4 sel inh 2: mouse TRPC4 off-target activity of TRPC6 inhibitors, second screen. shares compounds with TRPC6 inh. HEK293 TRPC4/MOR, membrane potential dye fluorescence; channel activated by saturating DAMGO dose. inhibition, % at 10 µM. 42% of 920 active. AID 2776;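 active = compounds whose fluorescence signal differed from control wells by over 3 SD, either direction, in both duplicate plates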
TRPC4 spec: mouse TRPC4 off-target activity of TRPC6 inhibitors | 61% of 920 active | activity change, negative = inhibition, % at 10 µM | HEK293 TRPC4/mu-opioid, membrane potential fluorescence | shares compounds with TRPC6 inh;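 active = rise or fall in signal beyond 3 SD of buffer-only wells in both replicate plates, either sign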;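 also: integrated kinetic ratio of fluorescence range over baseline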
HEK293 MPD ctr 2-1: parental HEK293 nonspecific activity of TRPC6 inhibitors, second screen; signal change vs control, % at 10 µM; parental HEK293 membrane potential dye fluorescence; maximal acetylcholine challenge after compound addition; 31% of 920 active; shares compounds with TRPC6 inh;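 active = membrane potential signal moving either way by over 3 SD of the maximum-effect control, in both duplicate plates, meaning non-specific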
HEK293 MPD ctr-1: counter-screen for TRPC6 inhibitors: effect in parental HEK293 cells | shares compounds with TRPC6 inh | parental HEK293 membrane potential dye fluorescence | membrane potential signal change, % at 10 µM | 60% of 920 active | AID 2780;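 active = membrane potential signal shifting up or down by more than 3 SD of buffer-only wells, on both duplicate plates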
HEK293 MPD ctr-2: counter-screen for TRPC6 modulators: effect in parental HEK293 cells; membrane potential signal change, % at 10 µM; shares compounds with TRPC6 inh; 51% of 2,400 active; membrane potential dye fluorescence;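 active = membrane potential signal moves up or down beyond 5 SD from buffer-only wells, on both duplicate plates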
HEK293 MPD ctr 2-2: second counter-screen for TRPC6 modulators: effect in parental HEK293 cells | shares compounds with TRPC6 inh | membrane potential dye fluorescence; after compound, maximal acetylcholine stimulation | inhibition, % at 10 µM | 14% of 2,400 active | AID 488926;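 active = membrane potential signal drops by more than 5 SD from the mean control signal, in both duplicate plates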;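 also: plate controls were acetylcholine ECmax control wells for no effect and buffer only wells for full effect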
TRPC4 ctr mod: mouse TRPC4 off-target activity of TRPC6 modulators. 69% of 2,400 active. percent change from control (negative = decrease, positive = increase), % at 10 µM. shares compounds with TRPC6 inh. HEK293 TRPC4/mu-opioid, membrane potential fluorescence;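 active = membrane potential signal moved up or down beyond 5 SD of buffer control wells, in both duplicate plates, actives on both sides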;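 also: plate controls were assay buffer wells for no effect and DAMGO maximal-effect wells for full effect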
TRPC4 ctr inh 2: mouse TRPC4 off-target activity of TRPC6 modulators, second screen | shares compounds with TRPC6 inh | HEK293 TRPC4/mu-opioid, membrane potential dye fluorescence; stimulated with maximal-effect DAMGO | inhibition, % at 10 µM | 55% of 2,400 active | AID 488928;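 active = drop in membrane potential signal beyond 5 SD of the control wells in both duplicate plates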;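 also: TRPC4 counter screen for TRPC6 hits run under conditions tuned for TRPC6 not TRPC4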
TRPC6 block conf: confirmation of mouse TRPC6 inhibitors | 43% of 3,300 active | inhibition, % at 10 µM | shares compounds with TRPC6 inh | HEK293-TRPC6, membrane potential dye, ACh-evoked depolarization;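 active = fluorescence ratio falls more than 5 SD below the full-stimulation control mean, in both duplicate runs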;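 also: integrated fluorescence ratio of peak minus minimum over baseline after agonist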
TRPC6 act confirm: confirmation of mouse TRPC6 activators | shares compounds with TRPC6 inh | HEK293-TRPC6 membrane potential dye fluorescence, FDSS | activation, % at 10 µM | 11% of 2,800 active;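 active = ratio signal rise beyond 5 SD above unstimulated control wells' mean, seen in both duplicate runs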;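 also: plate controls were buffer EC0 wells for no effect and acetylcholine ECmax response for full effect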
The depositor's hits bear a star; i = inactive; / = not tested or not shown.

SMILES	TRPC4 block	TRPC4 act	TRPC4 PAM	TRPC6 inh	TRPC6 activator	TRPC4 sel inh 2	TRPC4 spec	HEK293 MPD ctr 2-1	HEK293 MPD ctr-1	TRPC6 block conf	TRPC6 act confirm	others
CN(C)CCNc1nc(-c2ccco2)c2c(c1C#N)CC(C)(C)OC2	i	i	i	-9.7*	i	/	/	/	/	77%*	i	HEK293 MPD ctr-2=-396%*;HEK293 MPD ctr 2-2=78%*;TRPC4 ctr mod=-65%*;TRPC4 ctr inh 2=76%*
Cc1nc(Cl)sc1C(=O)Nc1cccc2ccccc12	i	i	i	i	i	/	/	/	/	/	/
COc1cc2c(cc1OC)CN(S(=O)(=O)c1cccs1)CC2	i	i	i	i	i	/	/	/	/	/	/
CC(=O)NN1C(=O)/C(=C\c2ccccc2)SC1=S	i	i	i	i	i	/	/	/	/	/	/
CCN1CCN(c2nc3c(c(=O)[nH]c(=O)n3C)n2CCCSc2ncccn2)CC1	i	i	i	-5.4*	i	/	/	/	/	i	i	HEK293 MPD ctr-2=-188%*;HEK293 MPD ctr 2-2=i;TRPC4 ctr mod=-22%*;TRPC4 ctr inh 2=46%*
COc1ccc2c(c1)c(C(O)CN1CCC(Cc3ccccc3)CC1)c(C)n2C (stereo not given)	i	i	i	-12*	i	26%*	-13%*	i	-221%*	78%*	i
CC(CC(=O)Nc1ccccc1)NCCCN1CCCC1=O (stereo not given)	i	i	i	i	i	/	/	/	/	/	/
CC1CCCN(C(=O)COc2ccc(-c3ccccc3)cc2)C1 (stereo not given)	i	i	i	-6*	i	/	/	/	/	i	/	HEK293 MPD ctr-2=i;HEK293 MPD ctr 2-2=i;TRPC4 ctr mod=10%*;TRPC4 ctr inh 2=i
CCOc1c2ccoc2nc2c(OC)c(OC)ccc12	i	i	i	-5.4*	i	/	/	/	/	i	/	HEK293 MPD ctr-2=i;HEK293 MPD ctr 2-2=i;TRPC4 ctr mod=i;TRPC4 ctr inh 2=i
Cc1ccc(NC(=O)CN2CCOCC2)cc1C	i	i	i	i	i	/	/	/	/	/	/
Cc1ccc(NC(=O)c2ccc(COc3ccccc3)o2)nc1	i	i	i	i	i	/	/	/	/	/	/
S=C1N(c2ccccc2)C(c2ccc(Br)cc2)N2CCCN12 (stereo not given)	i	i	i	-10*	i	i	i	18%*	i	68%*	i
O=C(NC12CC3CC(CC(C3)C1)C2)c1ccc([N+](=O)[O-])cc1	i	i	i	i	i	/	/	/	/	/	/
CSc1ccc(S(=O)(=O)NCC(=O)OCC(=O)N(Cc2ccccc2)C(C)C)cc1[N+](=O)[O-]	i	i	i	i	i	/	/	/	/	/	/
CC1CCN(S(=O)(=O)c2cnc(Cl)c(Br)c2)CC1	i	i	i	-5.3*	i	/	/	/	/	68%*	/	HEK293 MPD ctr-2=i;HEK293 MPD ctr 2-2=i;TRPC4 ctr mod=i;TRPC4 ctr inh 2=i
Cc1cccc(Nc2cc(C)nc3ccccc23)c1	i	i	i	-6*	i	/	/	/	/	66%*	i	HEK293 MPD ctr-2=-140%*;HEK293 MPD ctr 2-2=60%*;TRPC4 ctr mod=-26%*;TRPC4 ctr inh 2=73%*
CCCCCOc1ccc(/C(C)=N/NC2=NCCN2)cc1	i	i	i	i	i	/	/	/	/	/	/
COc1ccc(OC)c(C(c2nnnn2Cc2ccccc2)N2CCN(C3CCCCC3)CC2)c1 (stereo not given)	i	i	i	-5.7*	i	/	/	/	/	40%*	/	HEK293 MPD ctr-2=132%*;HEK293 MPD ctr 2-2=i;TRPC4 ctr mod=i;TRPC4 ctr inh 2=65%*
CN1CCN(c2ccc(NC(=O)COc3ccccc3Cl)cc2)CC1	i	i	i	-9.2*	i	58%*	-11%*	i	-186%*	i	i
CNC(=O)N(O)C1N(/N=C/c2c(F)cccc2Cl)C(=S)SC1(C)C (stereo not given)	i	i	i	i	i	/	/	/	/	/	/
COc1ccc(CC(NC(=O)c2ccccc2)C(=O)NCC(=O)O)cc1 (stereo not given)	i	i	i	i	i	/	/	/	/	/	/
CN(Cc1ccc(F)cc1)S(=O)(=O)c1nnc(NC(=O)c2ccccc2Br)s1	-6*	i	i	i	17*	/	/	/	/	i	i	HEK293 MPD ctr-2=i;HEK293 MPD ctr 2-2=i;TRPC4 ctr mod=17%*;TRPC4 ctr inh 2=62%*
CCOC(=O)c1c(N)n(-c2ccc(N)cc2)c2nc3ccccc3nc12	i	i	i	i	i	/	/	/	/	/	/
Cc1cccc(NC(=O)C2CCN(C(=O)N3CCOc4ccccc43)CC2)c1C	i	i	i	i	i	/	/	/	/	/	/

Screens from PubChem BioAssay.
